Data set [1] deals with Mus musculus. The data set is described as follows: Protection against C57BL/6 mouse model of caerulein-induced acute pancreatitis at 20 mg/kg, po pretreated twice daily for 6 days followed by caerulein-challenge at 1 hr interval for 8 hrs and measured 1 hr post-last caerulein-challenge by H and E staining-based histological analysis.
The test system of data set [2] is Mus musculus. The data set is described as follows: Protection against C57BL/6 mouse model of caerulein-induced acute pancreatitis assessed as reduction in CatC activity at 20 mg/kg, po pretreated twice daily for 6 days followed by caerulein-challenge at 1 hr interval for 8 hrs and measured 1 hr post-last caerulein-challenge.
Data set [3] has as its target T1, Dipeptidyl peptidase 1 (Homo sapiens, UniProt P53634). The data set is described as follows: Inhibition of CatL-activated recombinant human C-terminal His10-tagged cathepsin C (25 to 463 residues) expressed in mouse myeloma cells using Gly-Phe-AFC as substrate preincubated for 3 hrs followed by substrate addition and measured after 60 mins. In kind it is cell-free. In outline:
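Activated rhCatC was diluted to 4.4 nM in 25 mM MES, 50 mM NaCl, 5 mM DTT, 0.01% Triton X-100, pH 6.0. It was preincubated with compound (added in 10% DMSO) for 3 h at RT. Gly-Phe-AFC was then added to 100 μM final and read as fluorescence after 60 min. IC50 came from a sigmoidal nonlinear fit; values are means of at least two experiments.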

Another data set deals with Cathepsin S (Homo sapiens, UniProt P25774). Nature of the data set: Inhibition of recombinant human C-terminal polyhistidine-tagged cathepsin S (Met1 to Ile331 residues) expressed in HEK293 cells using MCA-Arg-Pro-Lys-Pro-Val-Glu-NVAL-Trp-Arg-Lys(DNP)-NH2 as substrate preincubated for 30 mins followed by substrate addition and measured after 30 mins. An outline of the steps:
(§1)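 Recombinant human cathepsin was preincubated with compound for 30 min at RT, then reacted with substrate for 30 min. CatB and CatL were read with Z-Leu-Arg-AMC (Ex 380/Em 460 nm). CatS was read with MCA-Arg-Pro-Lys-Pro-Val-Glu-Nva-Trp-Arg-Lys(DNP)-NH2 (Ex 320/Em 405 nm). E-64 served as inhibitor control.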

The nature of data set [4]: Intrinsic clearance in mouse liver microsomes assessed per mg protein measured after 60 mins in presence of NADPH by LC-MS/MS analysis. In kind it is ADME, Microsome. Particulars: read-out: CLH.
A further data set deals with Cytochrome P450 2C9 (Homo sapiens, UniProt P11712). The data set is described as follows: Inhibition of CYP2C9 (unknown origin). In kind it is ADME. In outline:
(§2)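 Tested against recombinant human cytochrome P450 isoforms 1A2, 2D6, 3A4, 2C9 and 2C19.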

The target of data set [5] is T2, Epidermal growth factor receptor (Homo sapiens, UniProt P00533). Nature of the data set: Inhibition of EGFR (unknown origin) up to 10 uM using biotin-labelled peptide as substrate preincubated for 2 hrs followed by substrate addition and measured after 30 mins by HTRF FRET assay. In outline: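 EGFR WT was used at 0.1 nM final in 50 mM HEPES pH 7.0, 0.02% NaN3, 0.01% BSA, 0.1 mM orthovanadate, 10 mM MgCl2, 2.5 mM DTT, 6.25 nM SEB. It was preincubated with compound for 2 h. Biotin-peptide (1.4 μM) and ATP (20 μM) were then added for 30 min at RT. Read-out was HTRF/TR-FRET (Ex 320, Em 615/665 nm) with a sigmoidal curve fit.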
(In general: In TR-FRET formats the signal depends on donor and acceptor labels being close together.)

The target of the next data set is Procathepsin L (Homo sapiens, UniProt P07711). Nature of the data set: Inhibition of recombinant human C-terminal His6-tagged cathepsin L (Glu113 to Val333 and Ala114 to Val333 residues) expressed in mouse myeloma cells using Z-Leu-Arg-AMC as substrate preincubated for 30 mins followed by substrate addition and measured after 30 mins. An outline of the steps: as §1

In another data set the target is Cytochrome P450 2C19 (Homo sapiens, UniProt P33261). Nature of the data set: Inhibition of CYP2C19 (unknown origin). Type of data set: ADME. An outline of the steps: as §2
In the next data set the target is Cytochrome P450 2D6 (Homo sapiens, UniProt P10635). The data set is described as follows: Inhibition of CYP2D6 (unknown origin). In kind it is ADME. In outline: as §2
Another data set has as its target Cathepsin B (Homo sapiens, UniProt P07858). Nature of the data set: Inhibition of recombinant human C-terminal polyhistidine-tagged cathepsin B (Arg18 to Ile339 residues) expressed in HEK293 cells using Z-Leu-Arg-AMC as substrate preincubated for 30 mins followed by substrate addition and measured after 30 mins. An outline of the steps: as §1
In a further data set the target is Cytochrome P450 3A4 (Homo sapiens, UniProt P08684). Nature of the data set: Inhibition of CYP3A4 (unknown origin). Type of data set: ADME. In outline: as §2
Data set [6] is described as follows: Intrinsic clearance in rat liver microsomes assessed per mg protein measured after 60 mins in presence of NADPH by LC-MS/MS analysis. In kind it is ADME, Microsome. The settings on record: read-out: CLH. In general terms: Liver microsomes are vesicles of endoplasmic reticulum, rich in cytochrome P450 enzymes.
Data set [7] deals with T1, Dipeptidyl peptidase 1. Nature of the data set: Inhibition of cathepsin C in human U937 cells using H-Gly-Phe-AFC as substrate preincubated for 4 hrs followed by substrate addition and measured after 60 mins. In kind it is cell-based. In outline: (§3)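 THP1 or U937 cells, grown in RPMI 1640 with 10% FBS, were seeded at 1.0 × 10^6/mL. They were preincubated with threefold serial dilutions of compound for 4 h at 37 °C. H-Gly-Phe-AFC was then added from a 100 μM solution and fluorescence was read after 60 min at 37 °C. Values are means of at least two experiments.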

The target in a further data set is T3, Cytochrome P450 1A2 (Homo sapiens, UniProt P05177).
T3 sequence (P05177 whole entry): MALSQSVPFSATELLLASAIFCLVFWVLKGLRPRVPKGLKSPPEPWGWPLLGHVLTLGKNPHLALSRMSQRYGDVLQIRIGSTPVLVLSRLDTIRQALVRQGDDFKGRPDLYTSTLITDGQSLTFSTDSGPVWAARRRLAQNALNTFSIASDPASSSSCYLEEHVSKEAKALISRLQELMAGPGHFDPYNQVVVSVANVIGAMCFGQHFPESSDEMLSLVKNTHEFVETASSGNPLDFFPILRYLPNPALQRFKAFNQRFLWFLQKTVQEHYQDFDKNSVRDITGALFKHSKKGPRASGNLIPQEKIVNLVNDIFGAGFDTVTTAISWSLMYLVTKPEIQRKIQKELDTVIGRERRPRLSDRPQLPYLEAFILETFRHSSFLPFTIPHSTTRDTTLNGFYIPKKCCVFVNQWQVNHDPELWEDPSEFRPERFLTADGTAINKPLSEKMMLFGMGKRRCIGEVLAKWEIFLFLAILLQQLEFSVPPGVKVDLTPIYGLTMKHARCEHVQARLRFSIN
The data set is described as follows: Inhibition of CYP1A2 (unknown origin). Type of data set: ADME. In outline: as §2

A short description of data set [8]: Intrinsic clearance in human liver microsomes assessed per mg protein measured after 60 mins in presence of NADPH by LC-MS/MS analysis. Type of data set: ADME, Microsome. The settings on record: read-out: CLH.
The target of data set [9] is T1, Dipeptidyl peptidase 1. Nature of the data set: Inhibition of cathepsin C in human THP1 cells using H-Gly-Phe-AFC as substrate preincubated for 4 hrs followed by substrate addition and measured after 60 mins. Type of data set: cell-based. In outline: as §3
Data set [10] concerns the target T2, Epidermal growth factor receptor. The data set is described as follows: Inhibition of EGFR (unknown origin) using biotin-labelled peptide as substrate preincubated for 2 hrs followed by substrate addition and measured after 30 mins by HTRF FRET assay.

Activity calls are given as the source filed them. No cut-off for these calls is given here.

`N#Cc1ccc(-c2ccc(C[C@@H](C#N)NC(=O)C3(N)CCOCC3)cc2)cc1`: the result with Mus musculus [1] and in the data set on Mus musculus [2] was Active.

For orientation: IC50 means the concentration needed to halve the response being measured. As to `C=CC(=O)Nc1cc(Oc2nc(Nc3ccc(N4CCN(C)CC4)cc3OC)ccc2N2CCCC2)ccc1C`, the IC50 on Dipeptidyl peptidase 1 [3] was 0.044 µM; at Cathepsin S it was over 10 µM; on Cytochrome P450 2C9, over 10 µM; at Procathepsin L, 3 to 10 µM; on Cytochrome P450 2C19, 9.91 µM; on Cytochrome P450 2D6, over 10 µM. The IC50 at Cathepsin B is 3 to 10 µM; on Cytochrome P450 3A4 it was over 10 µM; at Dipeptidyl peptidase 1 [7], 0.0408 µM; at Cytochrome P450 1A2, 8.75 µM; against Dipeptidyl peptidase 1 [9] it was 0.0123 µM. The microsomal CLint in data set [4] is 26.7 µL/min/mg; in data set [6], 23.1 µL/min/mg; in data set [8], 4.3 µL/min/mg. Besides, the inhibition result in data set [5] is “inactive”.

Consider `C=CC(=O)Nc1cccc(Oc2nc(Nc3ccc(N4CCN(C)CC4)cc3OC)ccc2Cl)c1`, for which the values for the half-maximal inhibitory concentration (IC50) (at Dipeptidyl peptidase 1 [3]; in [10]; at Dipeptidyl peptidase 1 [7]) were 0.81 µM, over 10 µM and 0.537 to 0.538 µM, respectively. The microsomal CLint in data set [4] is 26.3 µL/min/mg; in data set [6] it was 39.7 µL/min/mg; in data set [8], 5.4 µL/min/mg. The inhibition result in data set [5] was “inactive”.

As for `C=CC(=O)Nc1cc(Oc2nc(Nc3ccc(N4CCN(C)CC4)cc3OC)ccc2N2CCOCC2)ccc1C`, the concentration for half-maximal inhibition (IC50) is 0.059 to 0.0593 µM at Dipeptidyl peptidase 1 [3]; over 10 µM at Cathepsin S; over 10 µM against Cytochrome P450 2C9; over 10 µM at Procathepsin L; over 10 µM against Cytochrome P450 2C19; over 10 µM against Cytochrome P450 2D6. Further, the half-inhibitory concentration (IC50) on Cathepsin B is 3 to 10 µM; against Cytochrome P450 3A4, over 10 µM; against Dipeptidyl peptidase 1 [7], 0.0059 µM; against Cytochrome P450 1A2 it was over 10 µM; on Dipeptidyl peptidase 1 [9], 0.0039 µM. Moreover, the microsomal CLint came to 4 µL/min/mg in data set [4], 10 µL/min/mg in data set [6] and 1.9 µL/min/mg in data set [8]. The inhibition entry in [5] is “inactive”.

Source of the values: ChEMBL document CHEMBL4396895, “Identification and Optimization of Novel Cathepsin C Inhibitors Derived from EGFR Inhibitors” (J Med Chem, 2019).
